In ChEMBL document CHEMBL1671814, “Discovery of a 3-pyridylacetic acid derivative (TAK-100) as a potent, selective and orally active dipeptidyl peptidase IV (DPP-4) inhibitor” (J Med Chem, 2011):
Calls of active or inactive are those of the source. No cut-off for these calls is given here.

Legend:
[1] = Metabolic stability in rat liver microsomes assessed as compound remaining at 1 uM after 20 mins relative to basal level; format: ADME, Microsome; conditions: read-out: Stability
In short: (§1)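 Rat, dog or human hepatic microsomes ([…] final) mixed on ice with 1 μmol/L compound. Reaction started with NADPH and run 20 min at 37 °C, then stopped with ice-cold acetonitrile. Zero-time controls stopped before compound addition. Supernatant analysed by HPLC-UV. Result given as % remaining.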

Rattus norvegicus = test: Antidiabetic activity in po dosed fatty Wistar rat assessed as reduction of blood glucose excursion administered 60 mins before glucose challenge by oral glucose tolerance test; format: functional, organism-based
In short: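 Female Wistar fatty rats, 13 weeks old, fasted overnight and grouped by plasma glucose and body weight (n = 6). Oral vehicle (0.5% methylcellulose) or 0.03, 0.1, 0.3 and 1 mg/kg as free base of the monohydrate. Oral glucose 1 g/kg given 1 h later. Tail-vein blood taken at 0, 10, 30 and 60 min. Plasma glucose measured enzymatically and insulin by ELISA.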

[2] = Metabolic stability in dog liver microsomes assessed as compound remaining at 1 uM after 20 mins relative to basal level; format: ADME, Canis lupus familiaris, Microsome; conditions: read-out: Stability; in short: as §1
[3] = Metabolic stability in human liver microsomes assessed as compound remaining at 1 uM after 20 mins relative to basal level; format: ADME, Microsome; conditions: read-out: Stability; in short: as §1
[4] = Solubility of the compound at pH 1.2 after 2 hrs; format: physicochemical; conditions: buffer
In short: (§2)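 Thermodynamic solubility in Japanese Pharmacopoeia 15th ed. first fluid (pH 1.2) or second fluid (pH 6.8), incubated 2 h at 37 °C. Precipitate removed by filtration and filtrate quantified by HPLC.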

[5] = Bioavailability in rat at 0.1 mg/kg, iv and 1 mg/kg, po; format: ADME, organism-based; conditions: in vivo
In short: (§3)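 Single doses to rats (n = 3) and dogs (n = 4), intravenous 0.1 mg/kg and oral 1.0 mg/kg. Plasma obtained from serial blood samples and deproteinized with acetonitrile containing an internal standard. Supernatant diluted with 0.01 mol/L ammonium acetate. Drug quantified by LC/MS/MS. Values given as mean ± deviation.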

[6] = Half life in rat at 1 mg/kg, po; format: ADME, organism-based; design: dose 1 mg/kg, route oral; conditions: in vivo; in short: as §3
[7] = Bioavailability in dog at 0.1 mg/kg, iv and 1 mg/kg, po; format: ADME, organism-based, Canis lupus familiaris; conditions: in vivo; in short: as §3
[8] = Half life in dog at 1 mg/kg, po; format: ADME, organism-based, Canis lupus familiaris; design: dose 1 mg/kg, route oral; conditions: in vivo; in short: as §3
Dipeptidyl peptidase 2 = Dipeptidyl peptidase 2 (Rattus norvegicus, UniProt Q9EPB1); test: Inhibition of rat kidney DPP2 after 60 mins
In short: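 Rat kidney DPP-2, partially purified, preincubated with compound (DMSO) for 20 min at room temperature in […] buffer pH 5.5. Reaction started with H-Lys-Ala-pNA, added at 1 mmol/L, and run 60 min at 37 °C. A405 read at start and end against substrate-only and no-compound wells. IC50 from concentration-response curves, mean with 95% CI (n = 3).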

[9] = Solubility of the compound at pH 6.8 after 2 hrs; format: physicochemical; conditions: buffer; in short: as §2
Canis familiaris = species: Canis familiaris; conditions: Canis lupus familiaris; Plasma; 0.5 mg/kg
Dipeptidyl peptidase 8 = Dipeptidyl peptidase 8 (Homo sapiens, UniProt Q6V1X1); test: Inhibition of FLAG-tagged human DPP8 expressed in human 293F cells after 90 mins; format: cell-based
Dipeptidyl peptidase 9 = Dipeptidyl peptidase 9 (Homo sapiens, UniProt Q86TI2); test: Inhibition of FLAG-tagged human DPP9 expressed in human 293F cells after 90 mins; format: cell-based
Sequence of Dipeptidyl peptidase 9 (Q86TI2 whole entry): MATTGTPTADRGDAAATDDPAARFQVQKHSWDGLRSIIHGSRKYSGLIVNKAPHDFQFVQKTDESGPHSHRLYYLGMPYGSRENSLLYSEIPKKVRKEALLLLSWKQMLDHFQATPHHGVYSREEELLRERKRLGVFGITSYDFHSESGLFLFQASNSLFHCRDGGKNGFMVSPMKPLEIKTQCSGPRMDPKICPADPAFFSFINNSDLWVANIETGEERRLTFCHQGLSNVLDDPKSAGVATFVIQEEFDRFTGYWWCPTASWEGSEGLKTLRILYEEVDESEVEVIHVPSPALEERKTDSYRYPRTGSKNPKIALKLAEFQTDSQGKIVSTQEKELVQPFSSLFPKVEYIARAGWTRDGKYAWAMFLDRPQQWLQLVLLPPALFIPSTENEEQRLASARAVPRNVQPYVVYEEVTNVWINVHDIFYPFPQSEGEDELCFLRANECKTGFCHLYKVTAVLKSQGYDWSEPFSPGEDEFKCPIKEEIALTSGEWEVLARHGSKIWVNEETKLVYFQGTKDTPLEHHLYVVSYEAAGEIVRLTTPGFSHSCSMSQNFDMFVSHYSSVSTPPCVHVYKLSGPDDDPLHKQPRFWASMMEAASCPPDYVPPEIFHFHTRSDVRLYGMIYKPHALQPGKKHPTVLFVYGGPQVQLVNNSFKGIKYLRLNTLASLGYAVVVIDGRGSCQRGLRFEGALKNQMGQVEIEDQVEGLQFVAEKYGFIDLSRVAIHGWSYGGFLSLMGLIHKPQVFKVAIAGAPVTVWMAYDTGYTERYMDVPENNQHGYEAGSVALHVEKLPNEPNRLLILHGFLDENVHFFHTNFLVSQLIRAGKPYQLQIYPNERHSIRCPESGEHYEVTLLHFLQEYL

Sequence of Dipeptidyl peptidase 8 (Q6V1X1 whole entry): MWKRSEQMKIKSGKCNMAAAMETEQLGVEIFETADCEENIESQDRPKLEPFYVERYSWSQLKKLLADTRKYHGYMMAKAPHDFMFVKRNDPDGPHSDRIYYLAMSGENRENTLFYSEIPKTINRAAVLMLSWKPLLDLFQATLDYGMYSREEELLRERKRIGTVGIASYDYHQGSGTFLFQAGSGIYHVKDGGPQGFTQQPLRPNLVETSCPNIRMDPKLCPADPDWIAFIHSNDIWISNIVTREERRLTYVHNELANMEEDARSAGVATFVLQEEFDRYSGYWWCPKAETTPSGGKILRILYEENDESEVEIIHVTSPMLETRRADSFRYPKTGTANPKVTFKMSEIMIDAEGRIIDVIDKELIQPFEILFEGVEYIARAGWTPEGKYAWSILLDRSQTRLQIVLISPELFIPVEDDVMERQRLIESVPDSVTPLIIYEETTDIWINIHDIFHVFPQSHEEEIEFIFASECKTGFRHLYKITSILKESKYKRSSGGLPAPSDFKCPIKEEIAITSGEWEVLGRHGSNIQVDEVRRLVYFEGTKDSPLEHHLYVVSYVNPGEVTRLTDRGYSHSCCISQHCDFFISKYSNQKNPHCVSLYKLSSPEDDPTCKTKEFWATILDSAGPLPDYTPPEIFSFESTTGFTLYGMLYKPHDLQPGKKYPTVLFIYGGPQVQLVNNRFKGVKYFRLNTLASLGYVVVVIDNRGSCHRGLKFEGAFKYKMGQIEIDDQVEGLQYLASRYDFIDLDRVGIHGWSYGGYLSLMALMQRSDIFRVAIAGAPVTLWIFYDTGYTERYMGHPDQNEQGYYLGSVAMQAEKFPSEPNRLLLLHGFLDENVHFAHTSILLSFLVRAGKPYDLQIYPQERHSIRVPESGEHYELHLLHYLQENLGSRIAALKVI
Sequence of Dipeptidyl peptidase 2 (Q9EPB1 whole entry): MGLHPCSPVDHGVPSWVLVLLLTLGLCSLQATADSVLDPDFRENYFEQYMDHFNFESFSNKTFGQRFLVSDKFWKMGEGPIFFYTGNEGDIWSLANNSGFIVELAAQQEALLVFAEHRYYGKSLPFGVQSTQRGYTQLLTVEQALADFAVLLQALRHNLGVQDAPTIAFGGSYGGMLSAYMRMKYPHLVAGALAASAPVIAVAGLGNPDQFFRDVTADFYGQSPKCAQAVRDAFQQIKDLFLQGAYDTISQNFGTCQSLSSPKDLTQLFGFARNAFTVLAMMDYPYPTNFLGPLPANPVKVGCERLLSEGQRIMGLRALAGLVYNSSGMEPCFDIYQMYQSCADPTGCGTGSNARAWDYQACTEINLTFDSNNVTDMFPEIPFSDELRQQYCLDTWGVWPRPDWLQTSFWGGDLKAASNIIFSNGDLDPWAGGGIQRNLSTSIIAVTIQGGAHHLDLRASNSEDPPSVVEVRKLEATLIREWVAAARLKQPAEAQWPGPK

SMILES | IC50 (Dipeptidyl peptidase 2) | IC50 (Dipeptidyl peptidase 8) | other results
CCc1nc(CC(C)(C)C)c(CN)c(-c2ccc(C)cc2)c1CC(=O)O.O | > 100 µM | > 100 µM | remaining at 20 min, 1 µM [1]: 100%; Activity (Rattus norvegicus): Dose-dependent effect; remaining at 20 min, 1 µM [2]: 96.8%; remaining at 20 min, 1 µM [3]: 100%; solubility at 2 h [4]: > 1000 µg/mL; bioavailability [5]: 53.3%; half-life [6]: 5.74 h; bioavailability [7]: 88%; half-life [8]: 4.97 h; solubility at 2 h [9]: 930 µg/mL; inhibition (Canis familiaris): Active
Cc1ccc(-c2c(CCC(=O)O)c(C)nc(CC(C)C)c2CN)cc1 | 1.1 µM | > 30 µM | IC50 (Dipeptidyl peptidase 9): > 30 µM
Cc1ccc(-c2c(CC(=O)O)c(C)nc(CC(C)C)c2CN)cc1 | 50 µM | > 30 µM | IC50 (Dipeptidyl peptidase 9): > 30 µM
Cc1ccc(-c2c(CN)c(CC(C)(C)C)nc(CC(C)C)c2C(=O)O)cc1 | 1.5 µM | – | –
Cc1ccc(-c2c(CN)c(CC(C)(C)C)nc(Cc3ccccc3)c2C(=O)O)cc1 | 0.25 µM | – | –
Cc1ccc(-c2c(CC(=O)O)c(C)nc(CC(C)(C)C)c2CN)cc1 | – | > 100 µM | IC50 (Dipeptidyl peptidase 9): > 100 µM
Cc1ccc(-c2c(CN)c(CC(C)(C)C)nc(C(C)C)c2C(=O)O)cc1 | 1.6 µM | – | –

Continued, in another order:

IC50 (Dipeptidyl peptidase 2) | IC50 (Dipeptidyl peptidase 8) | SMILES | other results
4 µM | – | CCc1nc(CC(C)(C)C)c(CN)c(-c2ccc(C)cc2)c1C(=O)O | –
2 µM | – | CCCc1nc(CC(C)(C)C)c(CN)c(-c2ccc(C)cc2)c1C(=O)O | –
11 µM | – | CCCCc1nc(C)c(C(=O)O)c(-c2ccc(C)cc2)c1CN | –
5.6 µM | – | Cc1ccc(-c2c(CN)c(CC(C)C)nc(C)c2C(=O)O)cc1 | –
10 µM | – | Cc1ccc(-c2c(CN)c(CC(C)(C)C)nc(C)c2C(=O)O)cc1 | –
